In the M2OR odorant receptor database:

Assays:
Details in all cases: stereoisomer not certain
OR2M5 (Homo sapiens) = OR2M5 (Homo sapiens) (UniProt A3KFT3)
In short: (§1)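 Assay methods differ from source to source, frequently being transient luciferase assays in mammalian cell lines. For each receptor–molecule pair, the label responsive (active) applies when the original authors judged the measured signal statistically different from baseline, and non-responsive (inactive) applies otherwise.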

OR2M5 D11G = tested on: OR2M5 D11G
In short: as §1

OR2S2 (Homo sapiens) = OR2S2 (Homo sapiens) (UniProt Q9NQN1)
In short: as §1

OR2T1 (Homo sapiens) = OR2T1 (Homo sapiens) (UniProt O43869)
In short: as §1

OR2T11 (Homo sapiens) = OR2T11 (Homo sapiens) (UniProt Q8NH01)
In short: as §1

OR2T12 (Homo sapiens) = OR2T12 (Homo sapiens) (UniProt Q8NG77)
In short: as §1

OR2T2 (Homo sapiens) = OR2T2 (Homo sapiens) (UniProt Q6IF00)
In short: as §1

OR2T2 L104F L262Q = tested on: OR2T2 L104F L262Q
In short: as §1

OR2T2 L104F = tested on: OR2T2 L104F
In short: as §1

OR2T2 Q313H = tested on: OR2T2 Q313H
In short: as §1

OR2T27 (Homo sapiens) = OR2T27 (Homo sapiens) (UniProt Q8NH04)
In short: as §1

OR2T29 (Homo sapiens) = OR2T29 (Homo sapiens) (UniProt Q8NH02)
In short: as §1

OR2T3 (Homo sapiens) = OR2T3 (Homo sapiens) (UniProt Q8NH03)
In short: as §1

OR2T3 L256F = tested on: OR2T3 L256F
In short: as §1

OR2T3 R298C = tested on: OR2T3 R298C
In short: as §1

OR2T3 Y109H = tested on: OR2T3 Y109H
In short: as §1

Measured: odorant receptor agonist call

Chain of OR2T3 (Homo sapiens) (Q8NH03 whole entry): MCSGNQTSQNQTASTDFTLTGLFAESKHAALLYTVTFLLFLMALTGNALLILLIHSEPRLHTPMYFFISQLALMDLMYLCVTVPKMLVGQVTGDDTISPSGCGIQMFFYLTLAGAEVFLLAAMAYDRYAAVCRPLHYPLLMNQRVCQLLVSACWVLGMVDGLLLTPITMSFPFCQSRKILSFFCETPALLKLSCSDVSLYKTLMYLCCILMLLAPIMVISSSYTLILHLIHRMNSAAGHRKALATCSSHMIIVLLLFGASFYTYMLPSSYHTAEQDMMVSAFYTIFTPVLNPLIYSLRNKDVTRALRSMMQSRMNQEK
Chain of OR2T29 (Homo sapiens) (Q8NH02 whole entry): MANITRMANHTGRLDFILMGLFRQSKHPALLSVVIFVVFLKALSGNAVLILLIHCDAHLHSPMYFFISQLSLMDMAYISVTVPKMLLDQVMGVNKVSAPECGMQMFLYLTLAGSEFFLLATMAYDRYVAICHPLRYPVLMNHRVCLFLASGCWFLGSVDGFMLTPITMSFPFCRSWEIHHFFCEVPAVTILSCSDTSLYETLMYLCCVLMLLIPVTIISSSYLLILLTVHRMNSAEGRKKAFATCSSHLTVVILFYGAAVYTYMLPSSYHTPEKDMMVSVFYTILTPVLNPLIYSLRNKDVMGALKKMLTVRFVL
Chain of OR2S2 (Homo sapiens) (Q9NQN1 whole entry): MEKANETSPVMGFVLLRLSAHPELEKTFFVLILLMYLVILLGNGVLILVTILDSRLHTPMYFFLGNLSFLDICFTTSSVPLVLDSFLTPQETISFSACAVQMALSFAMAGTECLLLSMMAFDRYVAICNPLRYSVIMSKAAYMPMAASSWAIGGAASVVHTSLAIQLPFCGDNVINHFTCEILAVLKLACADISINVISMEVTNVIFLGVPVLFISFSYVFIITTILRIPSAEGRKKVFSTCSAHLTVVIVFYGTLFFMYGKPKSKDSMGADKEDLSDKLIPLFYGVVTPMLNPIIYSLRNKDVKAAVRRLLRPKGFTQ
Chain of OR2T12 (Homo sapiens) (Q8NG77 whole entry): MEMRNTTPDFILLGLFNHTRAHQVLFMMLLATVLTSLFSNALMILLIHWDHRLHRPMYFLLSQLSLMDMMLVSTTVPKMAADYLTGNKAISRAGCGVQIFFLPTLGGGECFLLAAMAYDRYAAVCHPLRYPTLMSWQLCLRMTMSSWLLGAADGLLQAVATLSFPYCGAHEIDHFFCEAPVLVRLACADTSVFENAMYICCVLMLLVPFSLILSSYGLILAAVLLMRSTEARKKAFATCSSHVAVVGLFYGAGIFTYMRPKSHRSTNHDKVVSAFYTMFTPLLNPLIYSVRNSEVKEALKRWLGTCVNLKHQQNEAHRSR
Chain of OR2T27 (Homo sapiens) (Q8NH04 whole entry): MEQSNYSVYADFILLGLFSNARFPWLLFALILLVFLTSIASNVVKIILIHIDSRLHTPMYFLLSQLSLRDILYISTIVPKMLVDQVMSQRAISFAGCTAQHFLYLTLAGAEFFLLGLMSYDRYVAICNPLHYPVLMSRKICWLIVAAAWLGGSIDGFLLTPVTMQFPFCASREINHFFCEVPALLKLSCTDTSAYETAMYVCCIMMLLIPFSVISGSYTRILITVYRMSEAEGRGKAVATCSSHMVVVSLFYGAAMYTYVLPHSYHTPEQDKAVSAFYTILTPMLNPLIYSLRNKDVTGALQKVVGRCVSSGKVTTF
Chain of OR2T1 (Homo sapiens) (O43869 whole entry): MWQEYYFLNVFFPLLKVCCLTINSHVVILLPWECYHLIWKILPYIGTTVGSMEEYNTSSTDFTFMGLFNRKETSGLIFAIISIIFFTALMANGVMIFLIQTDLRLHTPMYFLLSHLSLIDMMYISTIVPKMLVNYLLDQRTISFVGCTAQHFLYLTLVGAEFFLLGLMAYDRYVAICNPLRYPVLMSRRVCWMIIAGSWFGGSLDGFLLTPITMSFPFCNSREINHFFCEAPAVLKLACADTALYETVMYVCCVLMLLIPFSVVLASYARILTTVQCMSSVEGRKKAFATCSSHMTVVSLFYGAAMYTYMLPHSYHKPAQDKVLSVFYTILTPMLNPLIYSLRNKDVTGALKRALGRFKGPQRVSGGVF
Chain of OR2T11 (Homo sapiens) (Q8NH01 whole entry): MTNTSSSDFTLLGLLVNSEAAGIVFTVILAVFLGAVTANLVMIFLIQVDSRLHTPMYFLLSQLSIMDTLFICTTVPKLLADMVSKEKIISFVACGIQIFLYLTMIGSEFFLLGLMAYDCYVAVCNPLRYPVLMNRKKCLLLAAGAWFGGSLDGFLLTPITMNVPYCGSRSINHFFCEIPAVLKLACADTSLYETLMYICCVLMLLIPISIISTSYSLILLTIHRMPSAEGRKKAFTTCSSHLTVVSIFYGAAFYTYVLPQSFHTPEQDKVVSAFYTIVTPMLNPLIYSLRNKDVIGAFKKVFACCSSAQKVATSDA
Chain of OR2M5 (Homo sapiens) (A3KFT3 whole entry): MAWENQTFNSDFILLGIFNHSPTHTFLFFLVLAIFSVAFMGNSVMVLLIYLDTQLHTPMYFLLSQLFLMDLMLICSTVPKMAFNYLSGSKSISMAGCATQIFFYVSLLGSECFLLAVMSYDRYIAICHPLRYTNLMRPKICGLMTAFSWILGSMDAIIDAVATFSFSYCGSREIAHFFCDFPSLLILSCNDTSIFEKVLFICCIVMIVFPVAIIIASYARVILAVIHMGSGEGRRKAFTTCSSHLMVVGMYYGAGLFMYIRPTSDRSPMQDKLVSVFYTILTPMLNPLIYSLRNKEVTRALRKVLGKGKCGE
Chain of OR2T2 (Homo sapiens) (Q6IF00 whole entry): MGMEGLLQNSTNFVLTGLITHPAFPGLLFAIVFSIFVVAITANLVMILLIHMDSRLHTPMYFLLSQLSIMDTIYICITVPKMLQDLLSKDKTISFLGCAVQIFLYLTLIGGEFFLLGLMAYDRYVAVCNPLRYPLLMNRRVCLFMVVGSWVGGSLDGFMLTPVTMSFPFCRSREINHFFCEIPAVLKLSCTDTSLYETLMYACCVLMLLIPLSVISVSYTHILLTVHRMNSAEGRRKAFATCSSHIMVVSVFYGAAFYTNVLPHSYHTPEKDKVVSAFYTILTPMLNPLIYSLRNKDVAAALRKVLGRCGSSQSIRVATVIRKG
Chain of OR2T3 L256F (as listed by the source, stated change not applied): as the sequence (Q8NH03 whole entry) above, with L256F counted along it
Chain of OR2M5 D11G (as listed by the source, stated change not applied): as the sequence (A3KFT3 whole entry) above, with D11G counted along it
Chain of OR2T2 Q313H (as listed by the source, stated change not applied): as the sequence (Q6IF00 whole entry) above, with Q313H counted along it
Chain of OR2T2 L104F (as listed by the source, stated change not applied): as the sequence (Q6IF00 whole entry) above, with L104F counted along it
Chain of OR2T3 R298C (as listed by the source, stated change not applied): as the sequence (Q8NH03 whole entry) above, with R298C counted along it
Chain of OR2T3 Y109H (as listed by the source, stated change not applied): as the sequence (Q8NH03 whole entry) above, with Y109H counted along it

C=CCOC(=O)Cc1ccccc1
inactive: all assays above

Cc1c([N+](=O)[O-])c(C)c([N+](=O)[O-])c(C(C)(C)C)c1[N+](=O)[O-]
inactive: OR2M5 (Homo sapiens) | OR2S2 (Homo sapiens) | OR2T1 (Homo sapiens) | OR2T11 (Homo sapiens) | OR2T12 (Homo sapiens) | OR2T2 (Homo sapiens) | OR2T27 (Homo sapiens) | OR2T29 (Homo sapiens) | OR2T3 (Homo sapiens)
